Hits are enriched below; roughly 2.6% of the tested compounds scored in any of these assays.
NadD inh: inhibitors of S. aureus NadD, primary screen, biochemical, colorimetric, uHTS. inhibition, % at 20 µM. purified NadD enzyme, colorimetric absorbance read-out. Nicotinate-nucleotide adenylyltransferase NadD (Staphylococcus aureus N315). AID 602399, 2012. 360,000 compounds, 0.78% hits; in the data active = inhibition above about 26%
ABHD5-PLIN5 inh: ABHD5-PLIN5 interaction inhibitors, primary screen, cell lysate, split luciferase complementation, luminescence | Perilipin-5 (Homo sapiens) + 1-acylglycerol-3-phosphate O-acyltransferase ABHD5 (Homo … | Split G. princeps luciferase complementation, 4 h | inhibition, % at 4 µM | 360,000 compounds, 0.78% hits;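 active = inhibition above the mean inhibition across every tested compound plus 3 SD, cut at about 22% in these data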;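 also: 0% = DMSO only wells and the 100% control is not disclosed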
core dimer inh: inhibitors of HCV core protein dimerization, primary screen, biochemical, TR-FRET, high-throughput. TR-FRET GST/Flag-core106 dimerization, 1536-well. 300,000 compounds, 0.33% hits. inhibition, % at 5 µM. AID 1899, 2009;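 active = inhibition above the mean of all tested compounds plus 3 SD, set per screening campaign, cut at about 45% in these data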
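System – GST-tagged and Flag-tagged HCV core protein residues 1-106 · Repeats – one well for each compound · Technique – TR-FRET 671 and 617 nm emission · Doses – one concentration, 5 µM, in 0.5% DMSO · Times – 4 h, 22.5 °C incubation · Also added – Eu donor and XL665 acceptor anti-tag antibodies · Measure – percent inhibition of core106 dimerization signal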
rCAG binder: binders of r(CAG) RNA repeats, primary screen, biochemical, fluorescence; r(CAG) RNA repeat, TO-PRO-1 dye displacement fluorescence; inhibition, % at 3 µM; 370,000 compounds, 1.3% hits; AID 651821, 2012;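 active = inhibition above the plate cutoff, the mean of all test compounds on that plate plus 3 SD, cut at about 35% in these data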;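 also: 0% = DMSO alone and 100% = 100 µM mitoxantrone as full dye displacement; higher means more dye released from RNA so lower well fluorescence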
NadD conf: inhibitors of S. aureus NadD, confirmation, biochemical, colorimetric, single concentration. shares compounds with NadD inh. purified S. aureus NadD, colorimetric enzyme assay. inhibition, % at 20 µM. 2,000 compounds, 13% hits; in the data active = inhibition mostly above about 42%, no sharp cut-off; inactive = mostly below about 42%
* marks the source's active call; other numbers are inactive results; / = no result shown.

SMILES	NadD inh	ABHD5-PLIN5 inh	core dimer inh	rCAG binder	NadD conf
C=CCN1C(=O)c2[nH]nc(-c3ccccc3)c2C1c1ccc(C)cc1 (configuration not stated)	/	/	/	0	/
COc1ccc(/C=C2\SC(=O)N(CCCC(=O)Nc3ccc(C(=O)O)cc3)C2=O)cc1	1	-1	/	4	/
COc1cccc(N(C(=O)c2ccco2)c2nc(-c3sc(NC(=O)c4ccco4)nc3C)cs2)c1	36*	-3	-3	30	46
C/C(=N\NC(=O)c1cccc(N/N=C(\C)c2ccco2)c1)c1ccco1	38*	3	/	24	45
O=C(Nc1nc(-c2ccccc2)cs1)c1ccc2c(c1)S(=O)(=O)c1ccccc1C2=O	35*	-5	-9	4	5
CCC(C)n1c(=O)c(C(=O)Nc2ccccc2S(N)(=O)=O)c(O)c2ccccc21 (configuration not stated)	33*	3	18	16	64*
C=C1CN(Cc2ccccc2)S(=O)(=O)c2ccccc21	42*	11	24	1	32
C#CCOCCOCCOCCNc1nc(N2CCN(C(=O)CCCCCCCCCCNC(=O)[C@@H](CCSC)n3cc(CCO)nn3)CC2)nc(N2CCN(C(=O)CCCCCCCCCCNC(=O)[C@H](CCC(=O)O)n3cc(CCCCCN)nn3)CC2)n1	41*	41*	-9	/	48*
COc1ccc(CNC(=O)c2cn(Cc3ccc(S(=O)(=O)N(C)C)cc3)c(=O)s2)cc1	-4	6	/	4	/
O=C(N/N=C/C=C\c1ccccc1[N+](=O)[O-])c1cc(-c2ccc3ccccc3c2)n[nH]1	43*	1	/	25	27*
COc1ccccc1C1C(C(C)=O)=C(C)N=c2s/c(=C\c3cc(OC)c(OC)c(OC)c3)c(=O)n21 (configuration not stated)	-4	3	0	2	/
COC(=O)c1c(NC(=O)COC(=O)c2ccc(NC(=O)CC#N)cc2)sc2c1CCCCC2	82*	-8	62*	31	25
Cc1c(C(=O)N/N=C/c2ccc(-c3ccccc3[N+](=O)[O-])o2)sc(N)c1C#N	36*	-35	-7	33	20
COc1ccc(C(=O)Nc2ccccc2C(=O)Nc2ccc(C(=O)O)cc2)cc1	-7	4	-6	14	/
COC(=O)C1=C(C)N(Cc2cccc(C(F)(F)F)c2)C(=NCc2ccc(C(F)(F)F)cc2)NC1c1cccc(C(F)(F)F)c1 (configuration not stated)	/	/	/	0	/
Cc1ccc(NS(=O)(=O)c2ccccc2)c([N+](=O)[O-])c1	-7	2	/	3	/
CCCOc1ccc(C(=O)NNC(=S)NC(=O)c2cc(-c3ccccc3)nc3ccccc23)cc1	62*	-7	24	3	13
Cc1ccccc1NC(=S)NC(=O)c1cc(-c2ccccc2)nc2ccccc12	38*	-6	20	9	28
Cc1ccc(NC(=O)N2CC(C)OC(C)C2)cc1[N+](=O)[O-] (configuration not stated)	/	/	/	4	/
CC(C)C[C@H]1CN([C@@H](Cc2ccc(O)cc2)CN2CCC[C@@H]2CN2C(=O)C(=O)NC[C@@H]2Cc2ccccc2)C(=O)C(=O)N1CC1CCCCC1	31*	1	/	3	37
COc1ccc(C(=O)NC(=S)Nc2ccc(S(N)(=O)=O)cc2)cc1	1	2	4	-2	/
O=C1NC(=Nc2ccc(Cl)cc2)/C(=C/c2ccco2)S1	37*	0	33	13	-1
COc1ccc(NC(=O)Nc2ccc3c(c2)C(=O)N([C@H](C)CO)C[C@@H](C)[C@@H](CN(C)Cc2ccc4c(c2)OCO4)OCCCC[C@H](C)O3)cc1	/	/	/	6	/
Nc1cc(=O)[nH]c(SCC(=O)N2N=C(c3ccc4ccccc4c3)CC2c2ccccc2)n1 (configuration not stated)	40*	5	23	13	39
Cc1ccc(-c2csc(/C=C3\SC(C)C(=O)N3CC(=O)Nc3ccccc3F)n2)cc1 (configuration not stated)	32*	-1	12	8	15
SMILES	NadD inh	ABHD5-PLIN5 inh	core dimer inh	rCAG binder	NadD conf
N#Cc1ccc(NC(=O)Nc2ccc(Oc3ccc(NC(=O)Nc4ccc(C#N)cc4)cc3)cc2)cc1	28*	-10	3	8	-2
N#C/C(=C/c1cn(-c2ccccc2)nc1-c1cccc(OCc2ccc(F)cc2)c1)C(=O)NCCCn1ccnc1	37*	10	0	7	-4
CCSc1nsc(NC(=O)Nc2ccccc2F)n1	-3	-17	5	26	/
CNC(=O)c1[nH]cnc1C(=O)Nc1ccc(Cl)cc1	-3	-15	-6	6	/
NC(N)=NS(=O)(=O)c1ccc(NC(=S)NC(=O)c2sc3ccccc3c2Cl)cc1	43*	3	-15	25	5
COC(=O)c1cn(CC(=O)N2C(C)CCCC2C)c2ccccc12 (configuration not stated)	5	5	8	-4	/
N#C/C(=C\c1coc2ccc(O)cc2c1=O)C(=O)Nc1nc2ccccc2s1	30*	7	21	-70	42
C=CCN1C(C(=O)OCC)CSCCS1(=O)=O (configuration not stated)	/	/	/	2	/
CCCCn1c(/C=C/c2ccco2)nc2ccccc21	2	-7	44	2	/
CC(C)[C@H](N)C(=O)OCC(CO)OCn1cnc2c(=O)[nH]c(N)nc21 (some centres not stated)	/	/	/	4	/
CC(C)[C@H](NC(=O)Cc1ccccc1)C(=O)OCc1cc(=O)n2c(n1)sc1ccccc12	4	-3	46	17	/
CCS(=O)c1ccccc1C(=O)OCC(=O)Nc1ccc2ccccc2c1 (configuration not stated)	-3	-1	/	4	/
COc1ccc(C(=O)NC2CCN(CC(=O)NCc3ccccc3F)CC2)cc1	40*	-1	-3	-4	3
COc1ccc(Br)cc1/C=N/NC(=O)c1nc(-c2ccccc2)n2c1CCCCC2	39*	-2	8	-3	13
CCSc1nnc(NC(=O)[C@@H](NC(=O)c2cccc(C)c2)C(C)C)s1	1	0	2	1	/
O=Cc1ccc(-c2ccc(C(=O)O)cc2)o1	-3	9	0	3	/
CCc1ccc(C(=O)COC(=O)c2cccc(N3C(=O)c4c(C)nc5ccccc5c4C3=O)c2)cc1	36*	-2	30	10	3
COc1ccc(Cl)cc1C(=O)NNC(=O)CNC(=O)c1ccco1	0	-1	/	2	/
CCCNC(=O)Cn1c(=O)/c(=C\c2ccc(-c3cccc([N+](=O)[O-])c3)o2)s/c1=C\C(=O)C(C)(C)C	35*	-4	57*	22	10
COc1ccc(-c2nnc(Nc3nc4c(OC)cccc4s3)o2)cc1	31*	4	12	27	48

Source: PubChem
